# High-throughput results from PubChem BioAssay.
# TRPC4 inh – inhibitors of mouse TRPC4 channel | Q9QUQ5 | HEK293 TRPC4beta/mu-opioid, DAMGO-evoked Fluo4 calcium flux; hits give low values | B-score at 10 µM | hit rate 0.39% among 300,000;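 active = B-score over 3 SD under the library average, no early fluorescence shift, positive overall ratio signal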
# Target sequence (Q9QUQ5 whole entry, looked up): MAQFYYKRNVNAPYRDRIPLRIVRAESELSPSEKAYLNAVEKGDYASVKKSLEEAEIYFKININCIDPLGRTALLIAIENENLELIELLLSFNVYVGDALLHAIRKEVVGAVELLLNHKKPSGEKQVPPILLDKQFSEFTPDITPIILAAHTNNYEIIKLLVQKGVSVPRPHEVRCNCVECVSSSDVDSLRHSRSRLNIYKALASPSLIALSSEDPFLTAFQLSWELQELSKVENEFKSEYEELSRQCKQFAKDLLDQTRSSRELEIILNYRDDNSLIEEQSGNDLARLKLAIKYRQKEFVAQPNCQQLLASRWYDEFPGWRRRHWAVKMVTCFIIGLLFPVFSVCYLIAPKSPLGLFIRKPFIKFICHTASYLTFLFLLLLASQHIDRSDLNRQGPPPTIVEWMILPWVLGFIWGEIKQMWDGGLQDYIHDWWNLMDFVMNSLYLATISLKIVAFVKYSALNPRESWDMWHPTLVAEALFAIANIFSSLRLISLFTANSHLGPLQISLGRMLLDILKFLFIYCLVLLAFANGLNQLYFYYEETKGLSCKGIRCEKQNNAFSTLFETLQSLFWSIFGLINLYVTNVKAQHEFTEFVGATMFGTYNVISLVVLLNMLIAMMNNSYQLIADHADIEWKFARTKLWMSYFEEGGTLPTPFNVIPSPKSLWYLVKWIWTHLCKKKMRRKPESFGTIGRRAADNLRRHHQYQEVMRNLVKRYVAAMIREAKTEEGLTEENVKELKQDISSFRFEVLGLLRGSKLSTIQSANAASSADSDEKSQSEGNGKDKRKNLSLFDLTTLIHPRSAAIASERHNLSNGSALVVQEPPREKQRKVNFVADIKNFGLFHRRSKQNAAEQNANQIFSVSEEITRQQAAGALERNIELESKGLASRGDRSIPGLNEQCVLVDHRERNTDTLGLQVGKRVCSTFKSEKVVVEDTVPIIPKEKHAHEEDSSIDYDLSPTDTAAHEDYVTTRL
#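 Assay system – HEK293 line stably carrying TRPC4beta and mu-opioid receptor · Doses – single dose · Detection – Fluo4 calcium-dye fluorescence, kinetic read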
# TRPC4 act – opens the mouse TRPC4 cation channel | B-score at 10 µM | HEK293 TRPC4beta/mu-opioid, Fluo4 calcium fluorescence; hits give high values | hit rate 0.49% among 310,000 | AID 2237 | Q9QUQ5;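 active = B-score above 5 SD of library B-scores, and initial fluorescence ratio not above library mean plus 5 SD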;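 also: positive B-score marks a calcium rise read as TRPC4 activation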
#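 Assay system: HEK293 cells stably co-expressing mouse TRPC4beta and mu-opioid receptor / Timing: Fluo4 dye loading 45 min at room temperature, 110 s recording / Signal: Fluo4 calcium-sensitive dye fluorescence, kinetic, 1 Hz baseline / Read-out: integrated baseline-normalised fluorescence ratio, converted to per-well B score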
# TRPC6 inh – inhibitors of mouse TRPC6 channel; hit rate 1.1% among 310,000; HEK293-TRPC6, membrane potential dye, ACh-evoked depolarization; hits give low values; Q61143; B-score at 10 µM;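 active = B-score under library mean minus 3 SD, initial fluorescence not abnormally high, positive integrated signal ratio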;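 also: B-score derived from integrated fluorescence ratio over the kinetic read; more negative B-score means stronger inhibition of depolarization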
# TRPC6 activator – mouse TRPC6 channel activation; Q61143; hit rate 0.13% among 310,000; HEK293-TRPC6 membrane potential dye fluorescence; hits give high values; B-score at 10 µM;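 active = B-score of the integrated fluorescence ratio above library mean plus 3 SD, and starting fluorescence ratio within library mean plus 5 SD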;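 also: higher score means more depolarization so channel activation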
# TRPC4 potent – allosteric potentiators of mouse TRPC4 channel | hit rate 0.42% among 310,000 | HEK293 TRPC4beta/mu-opioid, DAMGO EC20, Fluo-4 Ca2+ flux; hits give high values | Q9QUQ5 | B-score at 10 µM | AID 2227;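 active = B-score of calcium response area above 5 SD of library B-scores, with initial fluorescence ratio within 5 SD of library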;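 also: B-score of integrated fluorescence ratio over time as area under calcium response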
# Numbers without * were called inactive; i = inactive; · = no result shown. In the library only some 2.3% were active in any assay of this set; here they are far more common.
SMILES,TRPC4 inh,TRPC4 act,TRPC6 inh,TRPC6 activator,TRPC4 potent
CCCCN(C(=O)Cn1nnc2ccccc21)C(C(=O)NCCOC)c1ccc(OC)cc1 (stereo not drawn),i,i,i,i,i
COc1ccccc1N(C)C(=O)c1cc(S(=O)(=O)N2CCCC2)cn1C,i,i,i,i,i
CC(NCC(O)COCCC12CC3CC(CC(C3)C1)C2)c1ccccc1 (stereo not drawn),i,83*,i,i,i
Oc1ccc(C(c2nnnn2CCc2ccccc2)N2CCN(c3nc4ccccc4s3)CC2)cc1 (stereo not drawn),i,77*,i,i,i
CCN(CC)CCN(C(=O)c1ccccc1OC)c1nc2ccc(F)cc2s1,-6*,i,i,i,i
Cc1cc(C)c(S(=O)(=O)N(C)CC(=O)NCc2ccncc2)c(C)c1,i,i,i,i,i
CCCc1nc2ccccc2n1CCOC,i,i,i,i,i
O=C(COc1ccc(S(=O)(=O)N2CCCCC2)cc1Cl)N1CCOCC1,i,i,i,i,i
S=C(NC1CCCC1)N1CCN(c2ncccn2)CC1,i,i,i,i,i
COc1cc(NC(C)CCCN)c2ncccc2c1Oc1ccccc1 (stereo not drawn),i,83*,i,i,i
CC(/C=C1\SC(=S)N(C(C(=O)O)C(C)C)C1=O)=C\c1ccccc1 (stereo not drawn),-6*,i,i,i,i
CCOC(=O)C1CCN(c2nc3ccccc3nc2C(C#N)C(=O)OCCOC)CC1 (stereo not drawn),-7*,i,i,i,i
COc1ccc(C(=O)OCC(=O)NC(=O)NC(C)C)cc1OC,i,i,i,i,i
Cc1c(CCOC(=O)CC23CC4CC(CC(C4)C2)C3)sc[n+]1CC(=O)c1ccccc1,-5*,i,i,i,i
CN(C)C(CNC(=O)c1ccc(S(=O)(=O)N(C)C)cc1)Cc1ccccc1 (stereo not drawn),i,74*,i,i,i
Clc1ccc(COc2ccccc2CNCc2cccnc2)cc1,-6*,i,i,i,i
C/C(=N\NC(=O)CSc1nc2ccccc2s1)c1cccnc1,i,i,i,i,i
CCCCN(CCCNC(=O)Cn1nc(CC)n2c(cc3sc(C)cc32)c1=O)Cc1ccccc1,i,i,i,i,i
O=C(CSc1nnc(CNC(=O)c2ccc(F)cc2)o1)Nc1nccs1,i,i,i,i,i
CCOC(=O)C1CCN(C2CCN(C(=O)c3oc4c(C)c(C)ccc4c3C)CC2)CC1,-6*,i,i,i,i
Cc1[nH]c2ccccc2c1C(=O)CN1C(=O)NC(C)(c2ccc(Cl)cc2Cl)C1=O (stereo not drawn),i,i,i,i,20*
OCCNCc1cc(Br)ccc1OCc1ccccc1,i,i,i,i,i
NC1=NC(=O)C2(COC(c3cccnc3)OC2)S1 (stereo not drawn),i,i,i,i,i
C=CCN(C(=O)c1csnn1)C(C(=O)NCc1ccc(F)cc1)c1ccccc1F (stereo not drawn),i,i,i,i,i
CCCn1c(=N)c(C(=O)NCC2CCCO2)cc2c(=O)n3cccc(C)c3nc21 (stereo not drawn),i,i,i,i,i
SMILES,TRPC4 inh,TRPC4 act,TRPC6 inh,TRPC6 activator,TRPC4 potent
c1ccc(COc2cccc(CNCc3ccccn3)c2)cc1,i,i,i,i,i
Cc1ccc(-n2cc(CNCC3CC(=O)N(C4CC4)C3)c(-c3cccc(C)c3)n2)cc1 (stereo not drawn),i,153*,i,i,i
Cc1ccc(OCCC(=O)N2CCN(c3ccc(O)cc3)CC2)cc1,i,i,i,i,i
CCSc1nnc(NC(NC(C)=O)(C(F)(F)F)C(F)(F)F)s1,i,i,i,i,i
CNc1nc(SCc2ccccc2Cl)nc2c1CCCC2,-6*,i,i,i,i
Cc1sc2ncnc(SCC(=O)N(C)C3CCS(=O)(=O)C3)c2c1C (stereo not drawn),i,i,i,i,34*
O=C(NCCn1cccn1)c1ccc(OC2CCN(CCc3ccccc3)CC2)cc1,i,66*,i,i,i
Fc1ccccc1COc1ccc(Br)cc1CNCC1CCCO1 (stereo not drawn),-6*,i,i,i,i
COc1ccc(Cl)cc1NC(=O)CNCC(c1ccccc1)N(C)C (stereo not drawn),-7*,49*,i,i,i
O=C(CN(Cc1ccccc1Cl)C(=O)c1csnn1)NCc1ccccc1,i,i,i,i,i
COc1cc(/C=C2\C(=O)ON=C2c2ccccc2)cc(Cl)c1O,-8*,i,i,i,i
COC(=O)C1=C(C)N(C2CCCCC2)C(=O)/C1=C\c1cccs1,i,i,i,i,i
Cc1nc(S/C(=C/c2ccc(-c3ccc(Cl)cc3)o2)C(=O)O)n[nH]1,i,i,i,i,i
CC12CC3CC(C)(C1)CC(C(=O)N1CCCC1)(C3)C2,-6*,i,i,i,i
COC(=O)c1ccc(N2CCOCC2)c(NC(=O)c2cccs2)c1,i,i,i,i,i
COc1ccc(-n2nc(C(=O)NCC(=O)NCCC3=CCCCC3)c3ccccc3c2=O)c(OC)c1,i,i,i,i,i
CCCCCN=C(N)N/N=C/c1c[nH]c2ccc(OC)cc12,i,66*,i,i,i
CN(C)C(CNC(=O)Nc1cccc(Cl)c1)c1cccnc1 (stereo not drawn),i,65*,i,i,i
CCC1(C(=O)c2ccccc2)C(c2ccc([N+](=O)[O-])cc2)C1(C(=O)OC)C(=O)OC (stereo not drawn),-7*,i,i,i,i
CCOC(=O)CCc1c(C)c2ccc3c(c2oc1=O)CN(CCCO)CO3,i,i,i,i,i
CCN1CCN(S(=O)(=O)c2c(C)cc(C)cc2C)CC1,i,i,i,i,21*
COCC(C)NC(C(=O)Nc1ccc(C)c(Cl)c1)c1ccccc1 (stereo not drawn),i,59*,i,i,i
Cc1cccc(OCCCCCn2ccnc2)c1,i,i,i,i,14*
